Laboratory results taken from ChEMBL document CHEMBL4406881, “Design, synthesis and biological evaluation of benzoylacrylic acid shikonin ester derivatives as irreversible dual inhibitors of tubulin and EGFR” (Bioorg Med Chem, 2019).
Activity calls are given as the source filed them. The rule behind the calls is not given here.

Legend:
A549 [1] = experiment: Induction of apoptosis in human A549 cells assessed as viable cells at 8 uM after 24 hrs by Annexin-V/PI staining based flow cytometry analysis (reference value: 91.4%); assay type: functional; conditions: A549, 24 h, read-out: Activity
How it was run: (§1)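 A549 cells seeded overnight at 37 °C, 5% CO2, then exposed to 0, 2, 4, 8 or 12 µM for 24 h (dose series) or 8 µM for 0, 12, 24, 36 h (time series). Harvested, PBS-washed, stained with Annexin V-FITC and PI in binding buffer 15 min at room temperature in the dark, analysed by flow cytometry; three independent experiments.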

[2] = biological target: T1, Epidermal growth factor receptor (Homo sapiens, UniProt P00533); experiment: Inhibition of EGFR signalling in human A549 cells assessed as reduction in EGFR phosphorylation after 24 hrs by Western blot analysis; assay type: cell-based
How it was run: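 A549 cells in 6-well plates were lysed in RIPA buffer with protease inhibitors on ice for 30 min and cleared at 4 °C. Protein was quantified by BCA, run on SDS-PAGE and transferred to PVDF. Membranes were blocked with milk, probed with primary antibody (1:1000) overnight at 4 °C, then secondary antibody (1:3000-1:5000) 1 h at RT. Detection by ECL; band densitometry normalised to GAPDH (β-actin also used). Three independent experiments.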

A549 [3] = experiment: Induction of apoptosis in human A549 cells assessed as early apoptotic cells at 8 uM after 36 hrs by Annexin-V/PI staining based flow cytometry analysis (reference value: 2.02%); assay type: functional
A549 [4] = experiment: Cell cycle arrest in human A549 cells assessed as accumulation at G2/M phase at 8 uM after 24 hrs by RNAse A/ PI staining based flow cytometric analysis (reference value: 9.47%); assay type: functional
How it was run: (§2)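 A549 cells at 5.0×10^4 per well were grown 12 h at 37 °C. Treatment was 0, 2, 4 or 8 µM for 24 h, or 8 µM for 0, 12, 24 or 36 h. Cells were fixed in 70% ethanol at −20 °C for at least 12 h, then stained in PBS with 0.1 mg/mL RNase A and 5 µg/mL PI. At least 10,000 events per sample were collected by flow cytometry to give G0/G1, S and G2/M percentages.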

[5] = biological target: T1, Epidermal growth factor receptor; experiment: Potency index, ratio of shi-konin IC50 to compound IC50 for inhibition of C-terminal His-tagged N-terminal GST-tagged human EGFR (668 to 1210 residues) expressed in baculovirus infected Sf9 cells after 30 mins in presence of gamma-[32p-ATP] binding assay
HeLa = experiment: Antiproliferative activity against human HeLa cells assessed as reduction in cell viability after 24 hrs by MTT assay; assay type: functional, cell-based
How it was run: (§3)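 MTT colorimetric assay. Cells in log phase in medium with 10% FBS were seeded at 10⁴ cells/well and left overnight at 37 °C, 5% CO₂ to reattach. Compounds were added at 0.1, 1, 10 and 100 μM in 10% FBS for 24 h. IC50 reported as mean ± SD of three independent experiments.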

A549 [6] = experiment: Antiproliferative activity against human A549 cells assessed as reduction in cell viability after 24 hrs by MTT assay; assay type: functional, cell-based; conditions: A549, 24 h
MCF7 = experiment: Antiproliferative activity against human MCF7 cells assessed as reduction in cell viability after 24 hrs by MTT assay; assay type: functional, cell-based; conditions: MCF7, 24 h; how it was run: as §3
A549 [7] = experiment: Induction of apoptosis in human A549 cells assessed as necrotic cells after at 8 uM 24 hrs by Annexin-V/PI staining based flow cytometry analysis (reference value: 1.81%); assay type: functional; how it was run: as §1
[8] = Cytotoxicity against human LO2 cells assessed as reduction in cell viability after 24 hrs by MTT assay; assay type: cell-based, L02; how it was run: as §3
A549 [9] = experiment: Cell cycle arrest in human A549 cells assessed as downregulation of CDK2 expression at 2 to 8 uM by immunoblot analysis; assay type: functional, cell-based
How it was run: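 A549 lysates in RIPA buffer with protease inhibitors were run on SDS-PAGE and blotted to PVDF. Membranes were probed overnight at 4 °C with primary antibody at 1:1000, then secondary antibody at 1:3000-1:5000 for 1 h, and detected by ECL. Band intensity was normalised to GAPDH. Results are mean ± S.E.M. from three independent experiments.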

A549 [10] = experiment: Induction of apoptosis in human A549 cells assessed as early apoptotic cells at 4 uM after 24 hrs by Annexin-V/PI staining based flow cytometry analysis (reference value: 1.15%); assay type: functional
A549 [11] = experiment: Cell cycle arrest in human A549 cells assessed as accumulation at G1 phase at 2 uM after 24 hrs by RNAse A/ PI staining based flow cytometric analysis (reference value: 73.30%); assay type: functional; how it was run: as §2
A549 [12] = experiment: Induction of apoptosis in human A549 cells assessed as high mitochondrial membrane potential at 8 uM after 12 hrs by JC-1 staining-based flow cytometric analysis (reference value: 90.6%); assay type: functional
How it was run: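 JC-1 staining of A549 cells treated for 12 h. CCCP-treated wells, 20 min at 37 °C, served as positive control. Collected cells were incubated with JC-1 solution at 37 °C for 30 min, washed, and analysed by flow cytometry for the fraction with high ΔΨm and for PI-positive cells. Results are mean ± S.E.M. of three replicates.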

A549 [13] = experiment: Induction of apoptosis in human A549 cells assessed as increase in Bax expression at 2 to 8 uM after 24 hrs by Western blot analysis; assay type: functional, cell-based
How it was run: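 Western blot of A549 cells treated for 24 h. Lysates in RIPA buffer were run on SDS-PAGE and transferred to PVDF. Primary antibody at 1:1000 overnight at 4 °C, secondary antibody at 1:3000-1:5000 for 1 h, ECL detection. Densitometry was normalised to GAPDH; mean ± S.E.M. from three independent experiments.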

A549 [14] = experiment: Induction of apoptosis in human A549 cells assessed as late apoptotic cells at 12 uM after 24 hrs by Annexin-V/PI staining based flow cytometry analysis (reference value: 5.69%); assay type: functional
A549 [15] = experiment: Cell cycle arrest in human A549 cells assessed as accumulation at G2/M phase at 8 uM after 36 hrs by RNAse A/ PI staining based flow cytometric analysis (reference value: 12.65%); assay type: functional; how it was run: as §2
A549 [16] = experiment: Induction of apoptosis in human A549 cells assessed as viable cells at 2 uM after 24 hrs by Annexin-V/PI staining based flow cytometry analysis (reference value: 91.4%); assay type: functional; conditions: A549, 24 h, read-out: Activity; how it was run: as §1
[17] = Toxicity in ip dosed Balb/c mouse xenografted with human A549 cells assessed as effect on body weight at 2 to 4 mg/kg, ip administered once every two days for 32 days and measured for every 2 days; assay type: organism-based; conditions: in vivo
How it was run: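 Female BALB/c nude mice (5-6 weeks) received 6×10^6 A549 cells s.c. in the flank. After two weeks (tumours ~90 mm³) they were split into 5 groups (n = 8). Dosing was 2 or 4 mg/kg, dissolved in DMSO, i.p. once every two days for 16 doses; DMSO vehicle served as control. Body weight and tumour volume (L×S²/2) were recorded every two days; mice were killed at day 32.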

A549 [18] = experiment: Induction of apoptosis in human A549 cells assessed as viable cells at 12 uM after 24 hrs by Annexin-V/PI staining based flow cytometry analysis (reference value: 91.4%); assay type: functional; conditions: A549, 24 h, read-out: Activity; how it was run: as §1
A549 [19] = experiment: Cell cycle arrest in human A549 cells assessed as accumulation at S phase at 4 uM after 24 hrs by RNAse A/ PI staining based flow cytometric analysis (reference value: 17.23%); assay type: functional; how it was run: as §2

T1 sequence (P00533 whole entry): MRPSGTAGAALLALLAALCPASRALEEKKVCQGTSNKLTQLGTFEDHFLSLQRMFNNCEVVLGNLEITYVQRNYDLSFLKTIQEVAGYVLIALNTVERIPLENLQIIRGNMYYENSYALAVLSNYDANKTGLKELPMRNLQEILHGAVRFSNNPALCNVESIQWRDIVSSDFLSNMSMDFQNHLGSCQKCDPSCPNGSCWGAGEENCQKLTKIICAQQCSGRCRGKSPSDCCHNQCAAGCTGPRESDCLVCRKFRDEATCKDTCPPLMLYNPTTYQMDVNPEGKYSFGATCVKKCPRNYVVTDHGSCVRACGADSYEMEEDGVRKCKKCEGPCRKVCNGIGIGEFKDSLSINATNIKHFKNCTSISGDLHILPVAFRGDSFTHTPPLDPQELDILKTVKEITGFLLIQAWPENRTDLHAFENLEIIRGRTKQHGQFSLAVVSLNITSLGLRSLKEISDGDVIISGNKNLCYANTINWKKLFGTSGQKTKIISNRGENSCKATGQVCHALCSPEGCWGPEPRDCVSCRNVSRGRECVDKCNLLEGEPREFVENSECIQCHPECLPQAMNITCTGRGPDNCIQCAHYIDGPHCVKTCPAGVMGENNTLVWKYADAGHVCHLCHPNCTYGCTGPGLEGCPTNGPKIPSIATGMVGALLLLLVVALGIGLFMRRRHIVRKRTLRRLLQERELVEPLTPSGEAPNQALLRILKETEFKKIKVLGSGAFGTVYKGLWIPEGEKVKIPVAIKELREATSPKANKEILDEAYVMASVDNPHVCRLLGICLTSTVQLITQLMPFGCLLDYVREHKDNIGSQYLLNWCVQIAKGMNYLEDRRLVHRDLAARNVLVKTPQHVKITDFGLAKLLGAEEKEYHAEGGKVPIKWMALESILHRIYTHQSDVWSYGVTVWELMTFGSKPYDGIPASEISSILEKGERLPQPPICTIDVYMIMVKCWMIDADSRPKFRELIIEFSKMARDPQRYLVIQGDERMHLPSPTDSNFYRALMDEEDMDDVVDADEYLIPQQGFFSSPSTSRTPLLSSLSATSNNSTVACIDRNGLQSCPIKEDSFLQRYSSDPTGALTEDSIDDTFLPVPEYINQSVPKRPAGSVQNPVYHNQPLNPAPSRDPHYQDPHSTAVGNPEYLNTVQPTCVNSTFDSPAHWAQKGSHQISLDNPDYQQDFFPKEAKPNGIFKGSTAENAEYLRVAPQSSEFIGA

inhibition [2]: Dose-dependent effect
Ratio IC50 [5]: 6
IC50 (HeLa): 7.93 µM
IC50 (A549 [6]): 4.37 µM
IC50 (MCF7): 8.9 µM
Compound: CC(C)=CC[C@@H](OC(=O)/C=C\C(=O)c1ccc(F)cc1)C1=CC(=O)c2c(O)ccc(O)c2C1=O
viability at 8 µM (A549 [1]): 30.6%
Activity (A549 [3]): 43.8%
Activity (A549 [4]): 33.01%
Activity (A549 [7]): 3.29%
CC50 at 24 h [8]: 89.2 µM
Activity (A549 [9]): Active
Activity (A549 [10]): 17.6%
Activity (A549 [11]): 61.67%
Activity (A549 [12]): 55.8%
Activity (A549 [13]): Active
Activity (A549 [14]): 38.1%
Activity (A549 [15]): 46.55%
viability at 2 µM (A549 [16]): 83.7%
Activity [17]: Non-Toxic
viability at 12 µM (A549 [18]): 15.1%
Activity (A549 [19]): 19.8%
